Measurements reported in ChEMBL document CHEMBL1177710, “Structure-based drug design and optimization of mannoside bacterial FimH antagonists” (J Med Chem, 2010).

Assays:
Escherichia coli [1] = assay: Inhibition of Escherichia coli FimH-mediated hemagglutinination of guinea pig red blood cells assessed as drug level required for > 90% inhibition of hemagglutinination
[2] = Displacement of 5(6)-FAM-mannoside from Escherichia coli FimH by fluorescence polarization assay
Escherichia coli [3] = assay: Selectivity ratio of inhibition of Escherichia coli FimH-mediated hemagglutinination of guinea pig red blood cells to EC50 for Escherichia coli FimH
[4] = Binding affinity to Escherichia coli FimH by surface plasmon resonance assay
[5] = Binding affinity to Escherichia coli FimH by fluorescence polarization assay
Outline: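 Competitive fluorescence polarization/anisotropy assay. Compounds from 10 mM DMSO stocks were 2-fold serially diluted to 11 final concentrations of 0–10 μM, in duplicate plates. Mix: 200 nM FimH, 20 nM 5(6)-FAM-labelled mannoside tracer, 50 mM Tris, 100 mM NaCl, 1 mM EDTA, 5 μg BSA, 5 mM BME. Anisotropy was averaged over 100 readings/well and fitted to a one-site competition curve, with a mannoside positive control.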

Escherichia coli [6] = assay: Ratio of alpha-D-heptylmannoside to compound inhibitory activity against Escherichia coli FimH-mediated hemagglutinination of guinea pig red blood cells

Row | SMILES | Activity (Escherichia coli [1]) | EC50 [2] | also measured
1 | NC(=O)c1ccc(O[C@H]2O[C@H](CO)[C@@H](O)[C@H](O)[C@@H]2O)cc1 | 15 µM |  | 
2 | O=C1Cc2cc(O[C@H]3O[C@H](CO)[C@@H](O)[C@H](O)[C@@H]3O)ccc2O1 | 8 µM |  | 
3 | CS(=O)(=O)Nc1cccc(-c2ccc(O[C@H]3O[C@H](CO)[C@@H](O)[C@H](O)[C@@H]3O)cc2)c1 | 2 µM | 97 nM | 
4 | COC(=O)Cc1ccc(O[C@H]2O[C@H](CO)[C@@H](O)[C@H](O)[C@@H]2O)cc1 | 30 µM |  | 
5 | CS(=O)(=O)Nc1ccccc1-c1ccc(O[C@H]2O[C@H](CO)[C@@H](O)[C@H](O)[C@@H]2O)cc1 | 12 µM |  | 
6 | OCc1ccccc1-c1ccc(O[C@H]2O[C@H](CO)[C@@H](O)[C@H](O)[C@@H]2O)cc1 | 16 µM |  | 
7 | N#Cc1cccc(-c2ccc(O[C@H]3O[C@H](CO)[C@@H](O)[C@H](O)[C@@H]3O)cc2)c1 | 1 µM |  | 
8 | OC[C@H]1O[C@H](Oc2ccc3ccccc3c2)[C@@H](O)[C@@H](O)[C@@H]1O | 6 µM |  | 
9 | CNS(=O)(=O)c1cccc(-c2ccc(O[C@H]3O[C@H](CO)[C@@H](O)[C@H](O)[C@@H]3O)cc2)c1 | 1 µM |  | 
10 | COC(=O)c1ccc(-c2ccc(O[C@H]3O[C@H](CO)[C@@H](O)[C@H](O)[C@@H]3O)cc2)cc1 | 4 µM | 59 nM | 
11 | COC(=O)c1cccc(O[C@H]2O[C@H](CO)[C@@H](O)[C@H](O)[C@@H]2O)c1 | 6 µM | 84 nM | 
12 | N#Cc1ccccc1-c1ccc(O[C@H]2O[C@H](CO)[C@@H](O)[C@H](O)[C@@H]2O)cc1 | 2 µM |  | 
13 | COc1cccc(-c2ccc(O[C@H]3O[C@H](CO)[C@@H](O)[C@H](O)[C@@H]3O)cc2)c1 | 1.5 µM |  | 
14 | COC(=O)c1cc2ccc(O[C@H]3O[C@H](CO)[C@@H](O)[C@H](O)[C@@H]3O)cc2s1 | 2 µM |  | 
15 | OC[C@H]1O[C@H](Oc2ccccc2Cl)[C@@H](O)[C@@H](O)[C@@H]1O | 4 µM |  | 
16 | COC(=O)c1cc(C(=O)OC)cc(-c2ccc(O[C@H]3O[C@H](CO)[C@@H](O)[C@H](O)[C@@H]3O)cc2)c1 | 0.15 µM | 77 nM | Selectivity ratio (Escherichia coli [3]): 2
17 | CC(=O)Nc1cccc(O[C@H]2O[C@H](CO)[C@@H](O)[C@H](O)[C@@H]2O)c1 | 12 µM | 160 nM | 
18 | O=[N+]([O-])c1ccc(-c2ccc(O[C@H]3O[C@H](CO)[C@@H](O)[C@H](O)[C@@H]3O)cc2)cc1 | 2 µM |  | 
19 | O=C(O)c1cccc(O[C@H]2O[C@H](CO)[C@@H](O)[C@H](O)[C@@H]2O)c1 | 60 µM |  | 
20 | OC[C@H]1O[C@H](Oc2ccccc2)[C@@H](O)[C@@H](O)[C@@H]1O | 30 µM | 114 nM | 
21 | OC[C@H]1O[C@H](Oc2ccc(-c3cccnc3)cc2)[C@@H](O)[C@@H](O)[C@@H]1O | 2 µM |  | 

Row | SMILES | Activity (Escherichia coli [1]) | EC50 [2] | also measured
22 | O=C(O)c1cccc(-c2ccc(O[C@H]3O[C@H](CO)[C@@H](O)[C@H](O)[C@@H]3O)cc2)c1 | 4 µM | 99 nM | 
23 | OC[C@H]1O[C@H](Oc2ccc(Cl)cc2)[C@@H](O)[C@@H](O)[C@@H]1O | 32 µM |  | 
24 | OC[C@H]1O[C@H](Oc2ccc(-c3ccncc3)cc2)[C@@H](O)[C@@H](O)[C@@H]1O | 2 µM |  | 
25 | CNC(=O)c1cc(C(=O)NC)cc(-c2ccc(O[C@H]3O[C@H](CO)[C@@H](O)[C@H](O)[C@@H]3O)cc2)c1 | 0.37 µM | 87 nM | Selectivity ratio (Escherichia coli [3]): 4
26 | CC(=O)Nc1cccc(-c2ccc(O[C@H]3O[C@H](CO)[C@@H](O)[C@H](O)[C@@H]3O)cc2)c1 | 2 µM | 70 nM | 
27 | OC[C@H]1O[C@H](OCc2ccccc2)[C@@H](O)[C@@H](O)[C@@H]1O |  | 187 nM | 
28 | CCCCCCCO[C@H]1O[C@H](CO)[C@@H](O)[C@H](O)[C@@H]1O | 15 µM | 89 nM | Kd [4]: 5 nM
29 | OCc1ccc(-c2ccc(O[C@H]3O[C@H](CO)[C@@H](O)[C@H](O)[C@@H]3O)cc2)cc1 | 6 µM |  | 
30 | N#Cc1ccc(O[C@H]2O[C@H](CO)[C@@H](O)[C@H](O)[C@@H]2O)cc1 | 30 µM |  | 
31 | O=C(O)c1cc(C(=O)O)cc(-c2ccc(O[C@H]3O[C@H](CO)[C@@H](O)[C@H](O)[C@@H]3O)cc2)c1 | 2 µM |  | 
32 | O=C(NCCOCCNC(=O)c1cccc(-c2ccc(O[C@H]3O[C@H](CO)[C@@H](O)[C@H](O)[C@@H]3O)cc2)c1)c1cccc(-c2ccc(O[C@H]3O[C@H](CO)[C@@H](O)[C@H](O)[C@@H]3O)cc2)c1 | 0.75 µM |  | 
33 | COC(=O)c1ccc(-c2cccc(O[C@H]3O[C@H](CO)[C@@H](O)[C@H](O)[C@@H]3O)c2)cc1 | 6 µM |  | 
34 | O=[N+]([O-])c1cccc(O[C@H]2O[C@H](CO)[C@@H](O)[C@H](O)[C@@H]2O)c1 | 16 µM |  | 
35 | O=c1[nH]c2ccc(O[C@H]3O[C@H](CO)[C@@H](O)[C@H](O)[C@@H]3O)cc2o1 | 4 µM |  | 
36 | CNC(=O)c1cccc(-c2ccc(O[C@H]3O[C@H](CO)[C@@H](O)[C@H](O)[C@@H]3O)cc2)c1 | 1 µM | 75 nM | 
37 | NC(=O)c1cccc(-c2ccc(O[C@H]3O[C@H](CO)[C@@H](O)[C@H](O)[C@@H]3O)cc2)c1 | 2 µM | 78 nM | 
38 | O=C(c1ccccc1)c1cccc(O[C@H]2O[C@H](CO)[C@@H](O)[C@H](O)[C@@H]2O)c1 | 8 µM |  | 
39 | N#Cc1ccc(-c2ccc(O[C@H]3O[C@H](CO)[C@@H](O)[C@H](O)[C@@H]3O)cc2)cc1 | 8 µM |  | 
40 | OCc1cccc(-c2ccc(O[C@H]3O[C@H](CO)[C@@H](O)[C@H](O)[C@@H]3O)cc2)c1 | 3 µM |  | 
41 | Cc1ccc(O[C@H]2O[C@H](CO)[C@@H](O)[C@H](O)[C@@H]2O)cc1 | 8 µM |  | 
42 | CC(=O)Nc1ccc(O[C@H]2O[C@H](CO)[C@@H](O)[C@H](O)[C@@H]2O)cc1 | 8 µM | 122 nM | 

Row | SMILES | Activity (Escherichia coli [1]) | EC50 [2] | also measured
43 | CC(=O)Nc1ccccc1O[C@H]1O[C@H](CO)[C@@H](O)[C@H](O)[C@@H]1O | 125 µM |  | 
44 | CCCCO[C@H]1O[C@H](CO)[C@@H](O)[C@H](O)[C@@H]1O [BUTYLALPHAMAN] | 125 µM | 245 nM | Kd [4]: 151 nM
45 | COC(=O)c1cc(O[C@H]2O[C@H](CO)[C@@H](O)[C@H](O)[C@@H]2O)cc(C(=O)OC)c1 | 2 µM | 91 nM | 
46 | OC[C@H]1O[C@H](Oc2ccc(-c3ccccc3O)cc2)[C@@H](O)[C@@H](O)[C@@H]1O | 8 µM |  | 
47 | COC(=O)c1cc2cc(O[C@H]3O[C@H](CO)[C@@H](O)[C@H](O)[C@@H]3O)ccc2s1 | 2 µM |  | 
48 | CNS(=O)(=O)c1ccccc1-c1ccc(O[C@H]2O[C@H](CO)[C@@H](O)[C@H](O)[C@@H]2O)cc1 | 4 µM |  | 
49 | COC(=O)c1ccc(O[C@H]2O[C@H](CO)[C@@H](O)[C@H](O)[C@@H]2O)cc1 | 8 µM | 64 nM | 
50 | NC(=O)c1cccc(O[C@H]2O[C@H](CO)[C@@H](O)[C@H](O)[C@@H]2O)c1 | 16 µM |  | 
51 | CC(=O)Oc1cccc(O[C@H]2O[C@H](CO)[C@@H](O)[C@H](O)[C@@H]2O)c1 | 16 µM |  | 
52 | N#Cc1ccccc1O[C@H]1O[C@H](CO)[C@@H](O)[C@H](O)[C@@H]1O | 6 µM |  | 
53 | O=C(O)c1cc(C(=O)NCCCCO[C@H]2O[C@H](CO)[C@@H](O)[C@H](O)[C@@H]2O)cc(-c2c3ccc(=O)cc-3oc3cc(O)ccc23)c1 | 125 µM |  | Kd [5]: 170 nM
54 | COC(=O)c1cccc(-c2ccc(O[C@H]3O[C@H](CO)[C@@H](O)[C@H](O)[C@@H]3O)cc2)c1 | 1 µM | 52 nM | 
55 | COc1ccc(O[C@H]2O[C@H](CO)[C@@H](O)[C@H](O)[C@@H]2O)cc1 | 8 µM |  | 
56 | O=C(NCCOCCOCCNC(=O)c1cccc(-c2ccc(O[C@H]3O[C@H](CO)[C@@H](O)[C@H](O)[C@@H]3O)cc2)c1)c1cccc(-c2ccc(O[C@H]3O[C@H](CO)[C@@H](O)[C@H](O)[C@@H]3O)cc2)c1 |  |  | Ratio (Escherichia coli [6]): 8
57 | O=[N+]([O-])c1ccc(O[C@H]2O[C@H](CO)[C@@H](O)[C@H](O)[C@@H]2O)cc1 | 31 µM |  | 
58 | OC[C@H]1O[C@H](Oc2ccc(-c3cccc(O)c3)cc2)[C@@H](O)[C@@H](O)[C@@H]1O | 4 µM |  | 
59 | NC(=O)c1ccccc1-c1ccc(O[C@H]2O[C@H](CO)[C@@H](O)[C@H](O)[C@@H]2O)cc1 | 6 µM |  | 
60 | OC[C@H]1O[C@H](Oc2cccc(Cl)c2)[C@@H](O)[C@@H](O)[C@@H]1O | 8 µM |  | 
61 | N#Cc1cccc(O[C@H]2O[C@H](CO)[C@@H](O)[C@H](O)[C@@H]2O)c1 | 23 µM | 162 nM | 
